Experimental data as given in ChEMBL document CHEMBL2150942, “Synthesis and antibacterial activity of novel 1,3-diphenyl-1H-pyrazoles functionalized with phenylalanine-derived rhodanines” (Eur J Med Chem, 2012).
In brackets after ≈: the same amount, converted by molar mass.

What was measured:
Staphylococcus aureus [1] = test: Antibacterial activity against quinolone-resistant Staphylococcus aureus CCARM 3519 after 20 hrs by two fold serial dilution assay; format: functional; details: CCARM 3519, 20 h
Staphylococcus aureus [2] = test: Antibacterial activity against Staphylococcus aureus KCTC 503 after 20 hrs by two fold serial dilution assay; format: functional; details: KCTC 503, 20 h
Staphylococcus aureus [3] = test: Antibacterial activity against methicillin-resistant Staphylococcus aureus CCARM 3506 after 20 hrs by two fold serial dilution assay; format: functional; details: CCARM 3506, 20 h
Escherichia coli [4] = test: Antibacterial activity against Escherichia coli CCARM 1356 after 20 hrs by two fold serial dilution assay; format: functional; details: CCARM 1356, 20 h
Escherichia coli [5] = test: Antibacterial activity against Escherichia coli CCARM 1924 after 20 hrs by two fold serial dilution assay; format: functional; details: CCARM 1924, 20 h
Staphylococcus aureus [6] = test: Antibacterial activity against Staphylococcus aureus RN4220 after 20 hrs by two fold serial dilution assay; format: functional; details: RN4220, 20 h
Staphylococcus aureus [7] = test: Antibacterial activity against methicillin-resistant Staphylococcus aureus CCARM 3167 after 20 hrs by two fold serial dilution assay; format: functional; details: CCARM 3167, 20 h
Staphylococcus aureus [8] = test: Antibacterial activity against quinolone-resistant Staphylococcus aureus CCARM 3505 after 20 hrs by two fold serial dilution assay; format: functional; details: CCARM 3505, 20 h
Staphylococcus aureus [9] = test: Ratio of norfloxacin MIC to compound MIC for methicillin-resistant Staphylococcus aureus CCARM 3167; format: functional
Staphylococcus aureus [10] = test: Ratio of norfloxacin MIC to compound MIC for methicillin-resistant Staphylococcus aureus CCARM 3506; format: functional
HeLa [11] = test: Cytotoxicity against human HeLa cells after 48 hrs by MTT assay; format: cell-based
Summary of the method: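 HeLa cells grown in DMEM with 10% FBS and penicillin-streptomycin at 37 °C in 5% CO₂, passaged three times. About 1 × 10⁴ cells/well were seeded and attached overnight, then given a range of compound concentrations for 48 h. MTT (5 mg/ml stock) was added for 4 h, formazan dissolved in DMSO, and OD read at 570 nm. Run four times; IC50 was the concentration giving 50% growth inhibition.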

HeLa [12] = test: Cytotoxicity against human HeLa cells assessed as decrease in cell viability at 1 ug/mL after 48 hrs by MTT assay; format: cell-based
Summary of the method: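 HeLa cells (DMEM, 10% FBS, antibiotics, 37 °C, 5% CO₂) were seeded at about 1 × 10⁴ cells/well, left overnight, then exposed to compound for 48 h. Viability was read by MTT (5 mg/ml stock, 4 h), with formazan dissolved in DMSO and absorbance taken at 570 nm. Assay performed four times.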

Structure (SMILES) | MIC (Staphylococcus aureus [1]) [µg/mL] | MIC (Staphylococcus aureus [2]) [µg/mL] | MIC (Staphylococcus aureus [3]) [µg/mL] | MIC (Escherichia coli [4]) [µg/mL] | MIC (Escherichia coli [5]) [µg/mL] | MIC (Staphylococcus aureus [6]) [µg/mL] | MIC (Staphylococcus aureus [7]) [µg/mL] | MIC (Staphylococcus aureus [8]) [µg/mL] | Ratio (Staphylococcus aureus [9]) | Ratio (Staphylococcus aureus [10]) | IC50 (HeLa [11]) [µg/mL] | Activity (HeLa [12])
O=C(O)[C@@H](Cc1ccccc1)N1C(=O)/C(=C/c2cn(-c3ccccc3)nc2-c2ccc(Cl)cc2)SC1=S | 2 (≈ 3.66 µM) | 2 (≈ 3.66 µM) | 2 (≈ 3.66 µM) | > 64 | > 64 | 2 (≈ 3.66 µM) | 2 (≈ 3.66 µM) | 2 (≈ 3.66 µM) |  |  |  | 
O=C(O)[C@@H](Cc1ccccc1)N1C(=O)/C(=C/c2cn(-c3ccccc3)nc2-c2ccc(Cl)cc2Cl)SC1=S | 1 (≈ 1.72 µM) | 2 (≈ 3.45 µM) | 1 (≈ 1.72 µM) | > 64 | > 64 | 2 (≈ 3.45 µM) | 1 (≈ 1.72 µM) | 2 (≈ 3.45 µM) | 8 | 4 |  | 
Cc1ccc(-c2nn(-c3ccccc3)cc2/C=C2\SC(=S)N([C@H](Cc3ccccc3)C(=O)O)C2=O)c(C)c1 | 1 (≈ 1.85 µM) | 2 (≈ 3.71 µM) | 2 (≈ 3.71 µM) | > 64 | > 64 | 2 (≈ 3.71 µM) | 2 (≈ 3.71 µM) | 2 (≈ 3.71 µM) |  |  |  | 
Cc1ccc(-c2nn(-c3ccccc3)cc2/C=C2\SC(=S)N([C@H](Cc3ccccc3)C(=O)O)C2=O)cc1 | 1 (≈ 1.9 µM) | 1 (≈ 1.9 µM) | 1 (≈ 1.9 µM) | > 64 | > 64 | 2 (≈ 3.8 µM) | 1 (≈ 1.9 µM) | 1 (≈ 1.9 µM) | 8 | 4 | 20.2 (≈ 38.4 µM) | Non-toxic
O=C(O)[C@@H](Cc1ccccc1)N1C(=O)/C(=C/c2cn(-c3ccccc3)nc2-c2ccccc2)SC1=S | 4 (≈ 7.82 µM) | 8 (≈ 15.6 µM) | 4 (≈ 7.82 µM) | > 64 | > 64 | 2 (≈ 3.91 µM) | 4 (≈ 7.82 µM) | 4 (≈ 7.82 µM) |  |  |  | 
O=C(O)[C@@H](Cc1ccccc1)N1C(=O)/C(=C/c2cn(-c3ccccc3)nc2-c2cccc(Br)c2)SC1=S | 4 (≈ 6.77 µM) | 8 (≈ 13.5 µM) | 4 (≈ 6.77 µM) | > 64 | > 64 | 2 (≈ 3.39 µM) | 4 (≈ 6.77 µM) | 4 (≈ 6.77 µM) |  |  |  | 
O=C(O)[C@@H](Cc1ccccc1)N1C(=O)/C(=C/c2cn(-c3ccccc3)nc2-c2ccc(F)cc2)SC1=S | 1 (≈ 1.89 µM) | 16 (≈ 30.2 µM) | 1 (≈ 1.89 µM) | > 64 | > 64 | 4 (≈ 7.55 µM) | 1 (≈ 1.89 µM) | 1 (≈ 1.89 µM) | 8 | 4 |  | 
O=C(O)[C@@H](Cc1ccccc1)N1C(=O)/C(=C/c2cn(-c3ccccc3)nc2-c2ccc(Br)cc2)SC1=S | 16 (≈ 27.1 µM) | 16 (≈ 27.1 µM) | 1 (≈ 1.69 µM) | > 64 | > 64 | 4 (≈ 6.77 µM) | 1 (≈ 1.69 µM) | 1 (≈ 1.69 µM) | 8 | 4 |  | 
O=C(O)[C@@H](Cc1ccccc1)N1C(=O)/C(=C/c2cn(-c3ccccc3)nc2-c2ccc3ccccc3c2)SC1=S | 16 (≈ 28.5 µM) | 16 (≈ 28.5 µM) | 16 (≈ 28.5 µM) | > 64 | > 64 | 2 (≈ 3.56 µM) | 16 (≈ 28.5 µM) | 16 (≈ 28.5 µM) |  |  |  | 
O=C(O)[C@@H](Cc1ccccc1)N1C(=O)/C(=C/c2cn(-c3ccccc3)nc2-c2ccc([N+](=O)[O-])cc2)SC1=S | 1 (≈ 1.8 µM) | 16 (≈ 28.7 µM) | 1 (≈ 1.8 µM) | > 64 | > 64 | 4 (≈ 7.19 µM) | 1 (≈ 1.8 µM) | 1 (≈ 1.8 µM) | 8 | 4 |  | 
COc1ccccc1-c1nn(-c2ccccc2)cc1/C=C1\SC(=S)N([C@H](Cc2ccccc2)C(=O)O)C1=O | 16 (≈ 29.5 µM) | 16 (≈ 29.5 µM) | 16 (≈ 29.5 µM) | > 64 | > 64 | 2 (≈ 3.69 µM) | 16 (≈ 29.5 µM) | 16 (≈ 29.5 µM) |  |  |  | 
COc1ccc(-c2nn(-c3ccccc3)cc2/C=C2\SC(=S)N([C@H](Cc3ccccc3)C(=O)O)C2=O)cc1 | 8 (≈ 14.8 µM) | 16 (≈ 29.5 µM) | 4 (≈ 7.38 µM) | > 64 | > 64 | 4 (≈ 7.38 µM) | 4 (≈ 7.38 µM) | 4 (≈ 7.38 µM) |  |  |  | 
O=C(O)[C@@H](Cc1ccccc1)N1C(=O)/C(=C/c2cn(-c3ccccc3)nc2-c2ccccc2Cl)SC1=S | 1 (≈ 1.83 µM) | 2 (≈ 3.66 µM) | 1 (≈ 1.83 µM) | > 64 | > 64 | 2 (≈ 3.66 µM) | 1 (≈ 1.83 µM) | 2 (≈ 3.66 µM) | 8 | 4 | 30.2 (≈ 55.4 µM) | Non-toxic
COc1cccc(-c2nn(-c3ccccc3)cc2/C=C2\SC(=S)N([C@H](Cc3ccccc3)C(=O)O)C2=O)c1 | 16 (≈ 29.5 µM) | 16 (≈ 29.5 µM) | 16 (≈ 29.5 µM) | > 64 | > 64 | 4 (≈ 7.38 µM) | 16 (≈ 29.5 µM) | 16 (≈ 29.5 µM) |  |  |  | 
O=C(O)[C@@H](Cc1ccccc1)N1C(=O)/C(=C/c2cn(-c3ccccc3)nc2-c2ccccc2F)SC1=S | 4 (≈ 7.55 µM) | 16 (≈ 30.2 µM) | 4 (≈ 7.55 µM) | > 64 | > 64 | 4 (≈ 7.55 µM) | 4 (≈ 7.55 µM) | 2 (≈ 3.78 µM) |  |  |  | 
CCn1cc(C(=O)O)c(=O)c2cc(F)c(N3CCNCC3)cc21 [NORFLOXACIN] | > 64 | 2 (≈ 6.26 µM) | 4 (≈ 12.5 µM) | 16 (≈ 50.1 µM) | 16 (≈ 50.1 µM) | 2 (≈ 6.26 µM) | 8 (≈ 25.1 µM) | > 64 |  |  |  | 
Cc1onc(-c2ccccc2)c1C(=O)N[C@@H]1C(=O)N2[C@@H]1SC(C)(C)[C@@H]2C(=O)O [OXACILLIN] | 1 (≈ 2.49 µM) | 1 (≈ 2.49 µM) | > 64 | > 64 | > 64 | 1 (≈ 2.49 µM) | > 64 | 1 (≈ 2.49 µM) |  |  |  | 
